Tests used:
[1] = target: T1, Membrane-associated tyrosine- and threonine-specific cdc2-inhibitory kinase (Homo sapiens) (UniProt Q99640); assay: Inhibition of PKMYT1 at 1 uM
T1 sequence (whole entry): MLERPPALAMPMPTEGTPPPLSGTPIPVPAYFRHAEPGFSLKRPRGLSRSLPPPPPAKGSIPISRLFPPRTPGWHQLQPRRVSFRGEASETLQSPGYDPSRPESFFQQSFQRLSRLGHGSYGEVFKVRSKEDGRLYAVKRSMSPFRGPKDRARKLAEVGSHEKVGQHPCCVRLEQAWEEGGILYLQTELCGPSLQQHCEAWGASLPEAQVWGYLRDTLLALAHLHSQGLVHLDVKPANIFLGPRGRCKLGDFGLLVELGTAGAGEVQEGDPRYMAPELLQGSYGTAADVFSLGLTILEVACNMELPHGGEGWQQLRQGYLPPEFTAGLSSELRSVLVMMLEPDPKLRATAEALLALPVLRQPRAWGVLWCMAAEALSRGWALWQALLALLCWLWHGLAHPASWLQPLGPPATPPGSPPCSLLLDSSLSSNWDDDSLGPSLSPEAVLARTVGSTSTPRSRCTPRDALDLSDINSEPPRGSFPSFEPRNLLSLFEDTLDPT

[2] = target: Calcium/calmodulin-dependent protein kinase type 1G (Homo sapiens) (UniProt Q96NX5); assay: Inhibition of CAMK1G at 1 uM
Method in brief: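 Ambit KINOMEscan screen at a single concentration across a 250–400 kinase panel, recorded as percent inhibition. Selectivity was expressed as S(90), the fraction of kinases inhibited >90%.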

[3] = target: Serine/threonine-protein kinase pim-1 (Homo sapiens) (UniProt P11309); assay: Inhibition of PIM1 at 1 uM
[4] = target: Epidermal growth factor receptor (Homo sapiens) (UniProt P04626+P00533+Q15303+P21860); assay: Inhibition of EGFR L747-S752del, P753S mutant at 1 uM; type: protein assay
Method in brief: (§1)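 Single-concentration screen using Ambit Bioscience KINOMEscan technology across a panel of 250–400 kinases. Per-kinase inhibition from this screen was summarized as S(90), the fraction of kinases inhibited by more than 90%.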

[5] = target: Angiopoietin-1 receptor (Homo sapiens) (UniProt Q02763); assay: Inhibition of TIE2 at 1 uM
[6] = target: T2, Serine/threonine-protein kinase tousled-like 1 (Homo sapiens) (UniProt Q9UKI8); assay: Inhibition of TLK1 at 1 uM
T2 sequence (whole entry): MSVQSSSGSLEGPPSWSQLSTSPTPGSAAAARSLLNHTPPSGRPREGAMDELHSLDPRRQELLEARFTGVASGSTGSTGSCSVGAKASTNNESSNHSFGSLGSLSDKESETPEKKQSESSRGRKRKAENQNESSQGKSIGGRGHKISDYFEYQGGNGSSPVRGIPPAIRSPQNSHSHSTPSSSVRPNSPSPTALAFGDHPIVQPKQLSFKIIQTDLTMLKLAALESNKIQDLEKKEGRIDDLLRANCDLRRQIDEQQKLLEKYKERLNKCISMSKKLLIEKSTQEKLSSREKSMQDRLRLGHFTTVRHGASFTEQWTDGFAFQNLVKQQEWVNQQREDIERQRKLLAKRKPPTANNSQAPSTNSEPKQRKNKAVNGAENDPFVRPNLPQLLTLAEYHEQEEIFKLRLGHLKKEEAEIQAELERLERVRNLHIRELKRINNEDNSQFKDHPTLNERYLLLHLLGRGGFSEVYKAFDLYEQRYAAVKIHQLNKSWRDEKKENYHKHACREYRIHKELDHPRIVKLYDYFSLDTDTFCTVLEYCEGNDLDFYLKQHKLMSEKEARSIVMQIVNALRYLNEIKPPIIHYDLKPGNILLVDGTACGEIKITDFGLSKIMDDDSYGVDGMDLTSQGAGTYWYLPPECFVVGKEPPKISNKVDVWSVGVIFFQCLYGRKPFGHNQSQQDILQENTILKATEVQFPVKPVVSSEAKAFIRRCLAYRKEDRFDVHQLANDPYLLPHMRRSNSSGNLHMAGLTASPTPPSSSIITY

[7] = target: T3, Ephrin type-A receptor 6 (Homo sapiens) (UniProt Q9UF33); assay: Inhibition of EPHA6 at 1 uM; method in brief: as §1
T3 sequence (whole entry): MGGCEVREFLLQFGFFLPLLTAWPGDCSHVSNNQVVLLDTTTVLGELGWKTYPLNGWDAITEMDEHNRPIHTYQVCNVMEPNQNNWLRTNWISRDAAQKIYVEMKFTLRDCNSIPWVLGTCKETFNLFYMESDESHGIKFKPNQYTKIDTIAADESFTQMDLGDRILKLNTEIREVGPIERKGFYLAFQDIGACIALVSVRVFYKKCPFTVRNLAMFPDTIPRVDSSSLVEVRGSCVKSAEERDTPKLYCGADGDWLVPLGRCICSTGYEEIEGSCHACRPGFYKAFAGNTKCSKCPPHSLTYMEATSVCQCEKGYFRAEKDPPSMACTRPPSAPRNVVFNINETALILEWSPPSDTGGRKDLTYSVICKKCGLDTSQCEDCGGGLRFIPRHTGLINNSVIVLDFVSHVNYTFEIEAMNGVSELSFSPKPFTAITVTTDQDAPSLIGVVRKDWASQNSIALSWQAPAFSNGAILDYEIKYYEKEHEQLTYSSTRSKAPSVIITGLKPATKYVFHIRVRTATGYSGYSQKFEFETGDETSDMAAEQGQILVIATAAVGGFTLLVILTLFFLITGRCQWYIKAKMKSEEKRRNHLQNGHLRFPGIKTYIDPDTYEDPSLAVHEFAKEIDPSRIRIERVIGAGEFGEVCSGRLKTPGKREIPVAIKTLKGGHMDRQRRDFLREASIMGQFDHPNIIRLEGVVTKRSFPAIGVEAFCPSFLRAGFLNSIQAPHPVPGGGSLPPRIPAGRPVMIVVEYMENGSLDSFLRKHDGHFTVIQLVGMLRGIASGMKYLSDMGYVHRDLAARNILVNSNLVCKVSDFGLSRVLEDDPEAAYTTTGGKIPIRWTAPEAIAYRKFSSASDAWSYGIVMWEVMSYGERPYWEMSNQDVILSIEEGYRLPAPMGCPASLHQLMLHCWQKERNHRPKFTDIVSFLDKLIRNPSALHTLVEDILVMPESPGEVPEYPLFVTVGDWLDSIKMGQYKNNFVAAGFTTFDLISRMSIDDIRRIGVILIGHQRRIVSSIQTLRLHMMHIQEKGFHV

Measured: inhibition

Sequence of Calcium/calmodulin-dependent protein kinase type 1G (Homo sapiens) (Q96NX5 whole entry): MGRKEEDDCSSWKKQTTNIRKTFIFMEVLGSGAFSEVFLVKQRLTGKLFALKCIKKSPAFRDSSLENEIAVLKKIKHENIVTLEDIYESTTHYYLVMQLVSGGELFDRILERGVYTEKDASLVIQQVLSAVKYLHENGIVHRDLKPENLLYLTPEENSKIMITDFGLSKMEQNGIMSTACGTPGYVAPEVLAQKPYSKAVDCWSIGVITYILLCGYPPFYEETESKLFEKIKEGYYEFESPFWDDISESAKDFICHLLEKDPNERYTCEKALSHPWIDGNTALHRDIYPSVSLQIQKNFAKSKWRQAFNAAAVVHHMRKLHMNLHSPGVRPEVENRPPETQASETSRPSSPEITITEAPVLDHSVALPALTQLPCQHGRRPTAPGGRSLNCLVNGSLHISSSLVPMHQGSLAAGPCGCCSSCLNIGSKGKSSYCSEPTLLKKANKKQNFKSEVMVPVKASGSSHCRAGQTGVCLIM
Sequence of Serine/threonine-protein kinase pim-1 (Homo sapiens) (P11309 whole entry, looked up): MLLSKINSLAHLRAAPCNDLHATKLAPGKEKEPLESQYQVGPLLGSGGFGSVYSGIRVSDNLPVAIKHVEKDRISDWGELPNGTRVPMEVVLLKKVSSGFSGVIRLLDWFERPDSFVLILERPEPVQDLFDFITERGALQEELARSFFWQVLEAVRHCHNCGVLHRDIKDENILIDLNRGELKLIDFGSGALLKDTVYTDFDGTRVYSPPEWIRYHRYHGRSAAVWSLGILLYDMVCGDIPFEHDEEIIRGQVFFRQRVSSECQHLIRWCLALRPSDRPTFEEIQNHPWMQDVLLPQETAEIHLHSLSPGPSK
Sequence of Angiopoietin-1 receptor (Homo sapiens) (Q02763 whole entry): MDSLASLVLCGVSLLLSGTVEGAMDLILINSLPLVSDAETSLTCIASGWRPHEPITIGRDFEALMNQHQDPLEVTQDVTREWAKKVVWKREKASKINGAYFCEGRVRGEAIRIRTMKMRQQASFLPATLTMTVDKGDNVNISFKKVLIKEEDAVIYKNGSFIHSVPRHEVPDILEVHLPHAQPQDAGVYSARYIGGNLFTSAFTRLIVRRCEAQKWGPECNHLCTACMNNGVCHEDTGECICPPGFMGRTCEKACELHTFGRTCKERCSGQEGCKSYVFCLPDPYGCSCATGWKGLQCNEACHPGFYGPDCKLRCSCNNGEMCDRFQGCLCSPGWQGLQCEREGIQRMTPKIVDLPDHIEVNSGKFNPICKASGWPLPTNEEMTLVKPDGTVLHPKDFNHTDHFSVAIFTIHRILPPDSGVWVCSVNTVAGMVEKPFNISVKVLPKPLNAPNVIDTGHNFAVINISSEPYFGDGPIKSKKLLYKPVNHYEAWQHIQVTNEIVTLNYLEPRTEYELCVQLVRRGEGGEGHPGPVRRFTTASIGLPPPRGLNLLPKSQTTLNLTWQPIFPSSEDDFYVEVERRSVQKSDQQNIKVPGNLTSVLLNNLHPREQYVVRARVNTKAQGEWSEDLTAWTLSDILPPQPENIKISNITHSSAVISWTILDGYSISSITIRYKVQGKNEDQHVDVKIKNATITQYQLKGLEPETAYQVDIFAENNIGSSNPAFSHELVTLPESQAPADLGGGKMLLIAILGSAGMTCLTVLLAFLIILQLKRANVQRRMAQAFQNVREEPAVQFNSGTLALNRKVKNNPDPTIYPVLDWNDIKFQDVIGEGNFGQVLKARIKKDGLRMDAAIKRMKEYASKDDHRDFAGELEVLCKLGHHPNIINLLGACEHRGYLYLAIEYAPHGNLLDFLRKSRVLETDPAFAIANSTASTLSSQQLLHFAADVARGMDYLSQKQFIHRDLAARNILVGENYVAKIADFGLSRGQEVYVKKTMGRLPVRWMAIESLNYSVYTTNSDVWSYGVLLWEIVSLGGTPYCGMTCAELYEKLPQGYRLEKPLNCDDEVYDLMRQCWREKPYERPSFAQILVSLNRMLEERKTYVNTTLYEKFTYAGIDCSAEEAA

CN1CCN(c2ccc(-c3cnc4c(c3)N(Cc3cc(F)ccc3F)CCN4)cn2)CC1
< 50%: all assays above

O=C(c1ccc(-c2cnc3c(c2)N(Cc2cc(Cl)ccc2C(F)(F)F)CCN3)cc1)N1CCC(N2CCCC2)CC1
< 50%: all assays above

O=C(c1ccc(-c2cnc3c(c2)N(Cc2cc(Cl)ccc2C(F)(F)F)CCN3)cc1)N1CCCCC1
< 50%: all assays above

CN1CCN(c2ccc(-c3cnc4c(c3)N(Cc3c(F)ccc(F)c3Cl)CCN4)cn2)CC1
< 50%: all assays above

COC1CCN(C(=O)c2ccc(-c3cnc4c(c3)N(Cc3cc(Cl)ccc3C(F)(F)F)CCN4)cc2)CC1
< 50%: all assays above

O=C(O)c1ccc(-c2cnc3c(c2)N(Cc2cc(Cl)ccc2C(F)(F)F)CCN3)cc1
< 50%: all assays above

CC(=O)N1CCN(c2cc(-c3cnc4c(c3)N(Cc3cc(Cl)ccc3C(F)(F)F)CCN4)ccn2)CC1
< 50%: all assays above

FC(F)(F)c1ccc(Cl)cc1CN1CCNc2ncc(-c3ccnc(N4CCNCC4)c3)cc21
< 50%: all assays above

CN1CCN(c2ccc(-c3cnc4c(c3)N(Cc3cc(Cl)ccc3C(F)(F)F)CCN4)cn2)CC1
< 50%: all assays above

CN1CCN(c2ccc(-c3cnc4c(c3)N(Cc3cc(Cl)ccc3Cl)CCN4)cn2)CC1
< 50%: all assays above

From ChEMBL document CHEMBL1165965, “Synthesis and structure-activity relationships of 1,2,3,4-tetrahydropyrido[2,3-b]pyrazines as potent and selective inhibitors of the anaplastic lymphoma kinase” (Bioorg Med Chem, 2010)
